Assay results as given in PMC3819908 (Journal of molecular biology, 2011).
Where a name gives a salt, the structure may show the parent alone.

Columns and labels:
β1AR-m23 = β1AR-m23 (Meleagris gallopavo, UniProt P07700, A282L/C116L/F327A/F338M/M90V/R68S/Y227A); assay: Saturation binding of ^3H-DHA to DDM-solubilised receptor; set-up: species or system turkey; settings: read-out: KD for ^3H-DHA, E. coli membranes, solubilised in DDM, n = 4
How it was run: (§1)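 Receptor expressed in E. coli XL1 by auto-induction (37°C 6 h, then 25°C overnight). French-press membranes were solubilised for 1 h on ice in 20 mM Tris pH 8, 0.4 M NaCl, 1% detergent. Binding ran in 20 mM Tris pH 8, 0.4 M NaCl, 0.1% DDM with 1.25-160 nM 3H-DHA. KD came from nonlinear regression; 2-4 experiments in duplicate.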

β1AR-JM3 [1] = molecular target: T1, β1AR-JM3 (Meleagris gallopavo, UniProt P07700, A282L/C116L/D200E/D322K/F327A/F338M/I129V/M90V/R68S/Y227A/Y343L); assay: as above; set-up: species or system turkey; settings: read-out: KD for ^3H-DHA, E. coli membranes, solubilised in DDM, n = 4
T1 sequence (P07700 34-424 R68S/M90V/C116L/I129V/D200E/Y227A/A282L/D322K/F327A/F338M/Y343L): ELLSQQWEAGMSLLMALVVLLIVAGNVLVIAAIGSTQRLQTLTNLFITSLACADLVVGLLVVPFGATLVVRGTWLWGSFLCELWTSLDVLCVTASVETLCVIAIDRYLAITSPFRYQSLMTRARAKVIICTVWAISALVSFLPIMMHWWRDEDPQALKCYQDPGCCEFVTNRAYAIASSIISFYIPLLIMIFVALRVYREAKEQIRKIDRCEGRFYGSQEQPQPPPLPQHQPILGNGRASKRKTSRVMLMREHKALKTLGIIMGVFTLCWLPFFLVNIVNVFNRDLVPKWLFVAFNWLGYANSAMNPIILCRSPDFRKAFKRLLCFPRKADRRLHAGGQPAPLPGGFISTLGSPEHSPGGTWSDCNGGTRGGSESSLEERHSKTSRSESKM
How it was run: as §1

β1AR-JM3 [2] = molecular target: T1, β1AR-JM3; assay: Competition binding, displacement of ^3H-DHA; set-up: species or system turkey; settings: competition with ^3H-DHA
[3] = Thermostability assay of detergent-solubilised receptors expressed in E. coli; format: physicochemical, turkey; settings: for increase in thermostability (apparent Tm) relative to β1AR-m23: solubilised in NG
[4] = Thermostability assay of cysteine mutants expressed in HEK293T cells; format: physicochemical, turkey; settings: Cys mutants, solubilised in NG
How it was run: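 Transiently transfected HEK293T cells were harvested after 48 h, held 1 h on ice in 75 mM Tris pH 8, 12.5 mM MgCl2, 2 mM EDTA, then detergent-solubilised at 4°C. Samples were diluted in 20 mM Tris pH 8, 0.4 M NaCl and heated 30 min at a range of temperatures without ligand. 3H-DHA (80 nM final) was added for 1 h at 4°C; gel-filtration separation gave apparent Tm.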

[5] = in dodecylmaltoside (DDM); cited from earlier work

Chain of β1AR-m23 (P07700 34-424 R68S/M90V/C116L/Y227A/A282L/F327A/F338M): as the sequence (P07700 34-424 R68S/M90V/C116L/I129V/D200E/Y227A/A282L/D322K/F327A/F338M/Y343L) above, with V96I, E167D, K289D, L310Y counted along it

For “1-[4,6-propyl-^3H]dihydroalprenolol [^3H-DHA]”, the Kd (β1AR-m23) was 5.5 ± 1.1 nM and the Kd (β1AR-JM3 [1]) was 10.6 ± 1.6 nM.
For `NC[C@H](O)c1ccc(O)c(O)c1` [noradrenaline, L-(-)-norepinephrine bitartrate salt monohydrate], the “fold weaker binding to β1AR-JM3 compared to wild-type β1AR” value (β1AR-JM3 [2]) was 4960 fold.
With “D322K: β1AR-m23 salt bridge mutant D322K” the “increase in thermostability (apparent Tm) relative to β1AR-m23” value [3] was 5 °C.
With “M44C: single cysteine mutant of β1AR-m23” the “destabilisation (decrease in thermostability) relative to β1AR-m23” value [4] was 4 °C.
For “V103C: single cysteine mutant of β1AR-m23”, the “destabilisation (decrease in thermostability) relative to β1AR-m23” value [4] was 7 °C.
For “Y343L: most stabilising single mutation of β1AR-m23 from the leucine scan”, the “increase in thermostability (apparent Tm) relative to β1AR-m23” value [3] was 5 °C.
In the case of “wild-type receptor: residues 34-424 of the turkey β1AR”, the “decrease in stability on addition of Zn^2+” value ([3]; 1 mM ZnCl2) is reported as “up to 7 °C”.
For “β1AR-m23: residues 34-424 of turkey β1-adrenoceptor with R68S, M90V, Y227A, A282L, F327A, F338M and C116L”, the “apparent Tm” value ([3]; 0.8% NG, identical conditions) is given as 23.4 ± 0.8 °C and the “increase of the apparent Tm relative to wild type” value [5] is given as 21 °C.
